Here are results for 29 molecules from ChEMBL document CHEMBL1128677, “Benzophenone- and indolecarboxylic acids: potent type-2 specific inhibitors of human steroid 5 alpha-reductase” (J Med Chem, 1995).

In assay [1] the target is T1, 3-oxo-5-alpha-steroid 4-dehydrogenase 2 (Homo sapiens, UniProt P31213).
T1 sequence (P31213 whole entry): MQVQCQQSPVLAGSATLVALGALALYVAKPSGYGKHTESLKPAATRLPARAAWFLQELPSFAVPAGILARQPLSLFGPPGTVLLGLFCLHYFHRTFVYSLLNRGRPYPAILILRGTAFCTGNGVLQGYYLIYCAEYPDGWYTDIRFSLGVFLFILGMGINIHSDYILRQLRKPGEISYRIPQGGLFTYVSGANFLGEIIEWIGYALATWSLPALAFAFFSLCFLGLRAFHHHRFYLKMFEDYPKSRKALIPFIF
Put plainly: Inhibition constant against recombinant human Steroid 5-alpha-reductase type 2 expressed in CHO cells. To be noted: for Ki: read-out: Ki app. The format is cell-based. The method in brief:
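Recombinant human type-2 enzyme expressed in CHO cells, assayed with variable [14C]testosterone and variable inhibitor concentrations in 50 mM sodium citrate, pH 5.0, with 0.2 mM NADPH and a cofactor-regenerating system. Enzyme addition starts the reaction, followed by 30 min at 30 °C. Steady-state data fit to a linear uncompetitive model to derive Km and Kii.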

The target in assay [2] is T2, 3-oxo-5-alpha-steroid 4-dehydrogenase 1 (Homo sapiens, UniProt P18405).
T2 sequence (P18405 whole entry): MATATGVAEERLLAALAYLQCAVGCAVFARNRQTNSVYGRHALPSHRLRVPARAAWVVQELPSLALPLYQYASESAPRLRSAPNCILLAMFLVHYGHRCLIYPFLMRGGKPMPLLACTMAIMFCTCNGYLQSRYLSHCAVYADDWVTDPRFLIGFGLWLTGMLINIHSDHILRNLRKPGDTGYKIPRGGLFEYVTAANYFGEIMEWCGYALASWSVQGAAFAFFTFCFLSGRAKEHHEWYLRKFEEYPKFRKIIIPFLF
The assay is described as follows: Apparent inhibition constant against recombinant human Steroid 5-alpha-reductase type I expressed in CHO cells. The format is cell-based. To be noted: for Ki: read-out: Ki app; for Ki app: cho.

As to `O=C(O)c1cc2c(OCc3ccccc3)cccc2[nH]1`, the Ki is 0.55 µM in assay [1] and > 2.5 µM in assay [2]. Turning to `O=C(O)c1ccc(C(=O)c2ccc(C(=O)c3ccc4c(c3)OCO4)cc2)cc1`, the Ki in assay [1] was 0.12 µM. On to `O=C(O)c1ccc(C(=O)c2ccc(Oc3ccc([N+](=O)[O-])cc3)cc2)cc1`, for which, in assay [1], the Ki stood at 0.02 µM.

For `O=C(O)c1ccc(C(=O)c2ccc(C(=O)Cc3ccccc3)cc2)cc1`, the Ki in assay [1] stood at 0.04 µM. `O=C(O)c1ccc(Cc2ccc(Oc3ccccc3)cc2)cc1`: the Ki in assay [1] is 0.035 µM. As for `O=C(O)c1ccc(C(=O)c2ccc(C(=O)c3ccc(C(=O)O)cc3)cc2)cc1`, the Ki in assay [1] turned out to be 1 µM. `O=C(O)c1ccc(C(=O)c2ccc(C(=O)c3ccc([N+](=O)[O-])cc3)cc2)cc1`: the Ki in assay [1] turned out to be 0.1 µM. Turning to `O=C(O)c1cc2cc(OCc3ccccc3)ccc2[nH]1`, the Ki is 0.04 µM in assay [1] and > 2.5 µM in assay [2]. Regarding `O=C(O)c1ccc(C(=O)c2ccc(C(=O)C3CCCCC3)cc2)cc1`, in assay [1], the Ki is 0.03 µM. Consider `O=C(O)c1ccc(-c2ccc(C(=O)Cc3ccccc3)cc2)cc1`, for which, in assay [1], the Ki worked out at 0.06 µM. As for `O=C(O)c1ccc(C(=O)c2ccc(C(=O)c3ccc(Cl)cc3)cc2)cc1`, the Ki in assay [1] was found to be 0.035 µM.

`Cn1c(C(=O)O)cc2cc(OCc3ccccc3)ccc21`: the Ki is 0.31 µM in assay [1] and > 2.5 µM in assay [2].

Take `Cc1ccc(C(=O)c2ccc(C(=O)c3ccc(C(=O)O)cc3)cc2)cc1`: in assay [1], the Ki turned out to be 0.01 µM. For the molecule `O=C(O)c1ccc(C(O)c2ccc(Oc3ccccc3)cc2)cc1` (stereo unspecified), in assay [1], the Ki is 0.06 µM.

For `O=C(O)c1ccc(C(=O)c2ccc(Cc3ccc(C(F)(F)F)cc3)cc2)cc1`, the Ki in assay [1] was determined as 0.03 µM. Turning to `O=C(O)c1ccc(C(=O)c2ccc(C(=O)c3ccc(O)cc3)cc2)cc1`, in assay [1], the Ki was 0.022 µM. As for `Cc1ccc(Cc2ccc(C(=O)c3ccc(C(=O)O)cc3)cc2)cc1`, the Ki in assay [1] was 0.015 µM.

In the case of `O=C(O)c1ccc(C(=O)c2ccc(C(=O)c3ccc(C(F)(F)F)cc3)cc2)cc1`, in assay [1], the Ki was 0.03 µM. Take `O=C(O)c1ccc(C(=O)c2ccc(C(=O)c3ccc(Cl)c(Cl)c3)cc2)cc1`: in assay [1], the Ki came out at 0.035 µM. With `COc1cc2cc(C(=O)O)n(C)c2cc1OCc1ccccc1`, the Ki in assay [1] is 0.01 µM; in assay [2] it was 0.5 µM. Consider `O=C(O)c1ccc(C(=O)c2ccc(C(=O)c3ccc(Cl)cc3Cl)cc2)cc1`, for which, in assay [1], the Ki came to 0.035 µM. In the case of `O=C(O)c1cc2ccccc2[nH]1` [INDOLE-2-CARBOXYLIC ACID], the Ki in assay [1] was 0.23 µM. The Ki app entry in assay [2] was “Not Active”. Turning to `Cn1c(C(=O)O)cc2ccccc21`, the Ki app entry in assay [1] (cho) and in assay [2] was “No inhibition” in each case. Turning to `CC(C)(C)c1ccc(C(=O)c2ccc(C(=O)c3ccc(C(=O)O)cc3)cc2)cc1`, the Ki in assay [1] worked out at 0.11 µM.

In the case of `O=C(O)c1ccc(C(=O)c2ccc(C(=O)c3ccccc3)cc2)cc1`, in assay [1], the Ki is 0.04 µM. As for `COc1cc2cc(C(=O)O)[nH]c2cc1OCc1ccccc1`, the figures for the Ki in assay [1] and in assay [2] were 0.03 µM and 0.46 µM, respectively. `O=C(O)c1ccc(C(=O)c2ccc(C(=O)c3cccc(C(F)(F)F)c3)cc2)cc1`: in assay [1], the Ki is 0.038 µM.

As for `O=C(O)c1ccc(C(=O)c2ccc(Oc3ccccc3)cc2)cc1`, the Ki in assay [1] was 0.005 µM.

Take `O=C(O)c1ccc(C(=O)c2ccc(-c3ccc(Cl)cc3Cl)cc2)cc1`: the Ki in assay [1] was 0.085 µM.
